Columns and labels:
[1] = Dopamine receptor binding affinity by displacing the radioligand [3H]spiroperidol from dopamine receptor.; design: species or system Bos taurus
In short: (§1)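 Radioligand displacement was run on membrane fractions from calf caudate nucleus, with [3H]DA or [3H]spiroperidol as the labelled ligand.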

[2] = Dopamine receptor binding affinity by displacing the radioligand [3H]-dopamine from dopamine receptor.; design: species or system Bos taurus; in short: as §1
Rattus norvegicus = experiment: Compound was evaluated for the contralateral turning in 6-hydroxy-dopamine-lesioned rats administered intraperitoneally at the dose 1 mg/kg; assay type: functional; conditions: route intraperitoneal
In short: (§2)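 Rats carrying a unilateral lesion of the nigrostriatal pathway were scored for induced turning toward the side contralateral to the lesion, using an Ungerstedt-type rotation procedure.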

[3] = biological target: T1, Dopamine receptor (Rattus norvegicus) (UniProt P25115+P19020+P30729+P18901+P61169); experiment: Evaluation for contralateral turning in 6-hydroxy-dopamine-lesioned rats administered intraperitoneally at the dose 1 mg/kg total turnings; assay type: functional, organism-based; design: dose 1 mg/kg; in short: as §2
[4] = biological target: T1, Dopamine receptor (Rattus norvegicus); experiment: Evaluation for contralateral turning in 6-hydroxy-dopamine-lesioned rats administered intraperitoneally at the dose 1 mg/kg duration; assay type: functional, organism-based; design: dose 1 mg/kg; in short: as §2
[5] = biological target: T1, Dopamine receptor (Rattus norvegicus); experiment: Evaluation for contralateral turning in 6-hydroxy-dopamine-lesioned rats administered intraperitoneally at the dose 1 mg/kg Maximum intensity (turnings/min); assay type: functional, organism-based; design: dose 1 mg/kg; in short: as §2

IC50 [1] [nM] | IC50 [2] [nM] | Total turnings [3] | Duration [4] [h] | Max intensity [5] [turns min-1] | SMILES | Duration (Rattus norvegicus) [h] | Max intensity (Rattus norvegicus) [turns min-1] | Total turnings (Rattus norvegicus)
790 | 35 |  |  |  | CCCN(CCCC#N)C1CCc2c(O)cccc2C1 (stereo in doubt; 3) [listing 1 of 2 here] |  |  | 
525 | 77 |  |  |  | CCCN(CCCNC(=O)OCC)C1CCc2c(O)cccc2C1 (stereo not drawn) | 5 | 10.4 | 1216
220 | 41 |  |  |  | CCCN(CCNS(=O)(=O)N(CC)CC)C1CCc2c(O)cccc2C1 (stereo not drawn) | 3 | 7.8 | 1015
 |  | 3590 | 7 | 15.2 | CCCN(CCCSC)C1CCc2c(O)cccc2C1 (single isomer, unassigned; (-)) [listing 1 of 2 here] |  |  | 
4580 | 2000 |  |  |  | CCCN(CCCN)C1CCc2c(O)cccc2C1 (stereo not drawn) |  |  | 
920 | 68 | < 150 |  |  | CCN(CCCC#N)C1CCc2c(O)cccc2C1 (stereo not drawn) |  |  | 
2200 | 150 | 347 | 2 | 7.4 | CCCN(CCCOC)C1CCc2c(O)cccc2C1 (stereo not drawn) |  |  | 
140 | 48 | 656 | 5 | 6.6 | CCCN(CCCc1ccccc1)C1CCc2c(O)cccc2C1 (stereo not drawn) |  |  | 
370 | 37 |  |  |  | CCCN(CCCC#N)C1CCc2c(O)cccc2C1 (stereo in doubt; (-)-3) [listing 1 of 2 here] |  |  | 
180 | 40 | 1520 | 6 | 8.7 | CCCN(CCc1ccccc1)C1CCc2c(O)cccc2C1 (stereo not drawn) |  |  | 
825 | 38 |  |  |  | CCCN(CCCC(=O)NC)C1CCc2c(O)cccc2C1 (stereo not drawn) | 6 | 6.4 | 413
370 | 100 |  |  |  | CCCN(CCCNS(=O)(=O)N(C)C)C1CCc2c(O)cccc2C1 (stereo not drawn) | 4 | 7.6 | 857
 |  | 1170 | 3 | 10.3 | CCCN(CCCC#N)C1CCc2c(O)cccc2C1 (stereo in doubt; 3) [listing 2 of 2 here] |  |  | 
 |  | 3260 | 6 | 12 | CCCN(CCCC#N)C1CCc2c(O)cccc2C1 (stereo in doubt; (-)-3) [listing 2 of 2 here] |  |  | 
1450 | 185 | 721 | 3 | 10.2 | CCCN(CCCO)C1CCc2c(O)cccc2C1 (stereo not drawn) |  |  | 
230 | 38 |  |  |  | CCCN(CCCSC)C1CCc2c(O)cccc2C1 (single isomer, unassigned; (-)) [listing 2 of 2 here] |  |  | 
1500 | 91 | 1460 | 4 | 10.8 | CCCN(CCCCC#N)C1CCc2c(O)cccc2C1 (stereo not drawn) |  |  | 
145 | 18 | 1800 | > 7 | 9.7 | CCCN1C[C@H](CSC)C[C@@H]2c3cccc4[nH]cc(c34)C[C@H]21 [PERGOLIDE] |  |  | 
1800 | 190 |  |  |  | CCCN(CCCNC(C)=O)C1CCc2c(O)cccc2C1 (stereo not drawn) | 4 | 1.6 | 159
3500 | 490 |  |  |  | CCCN(CCCC#N)C1CCc2c(O)cccc2C1 (single isomer, unassigned; (+)) |  |  | 
220 | 43 |  |  |  | CCCN(CCCSC)C1CCc2c(O)cccc2C1 (stereo in doubt; 12) [listing 1 of 2 here] |  |  | 
1300 | 220 |  |  |  | CCCN(CCCNC(=O)N(CC)CC)C1CCc2c(O)cccc2C1 (stereo not drawn) |  |  | 
1020 | 46 | 2660 | 7 | 12.5 | CCCN(CCCCl)C1CCc2c(O)cccc2C1 (stereo not drawn) |  |  | 
530 | 58 | 1860 | 7 | 6.7 | CCCN(CCCN=[N+]=[N-])C1CCc2c(O)cccc2C1 (stereo not drawn) |  |  | 
3500 | 500 | < 150 |  |  | CN(CCCC#N)C1CCc2c(O)cccc2C1 (stereo not drawn) |  |  | 
 |  | 1980 | 7 | 9.8 | CCCN(CCCSC)C1CCc2c(O)cccc2C1 (stereo in doubt; 12) [listing 2 of 2 here] |  |  | 
7500 | 130 | < 150 |  |  | CCCN(CCC#N)C1CCc2c(O)cccc2C1 (stereo not drawn) |  |  | 
1860 | 110 |  |  |  | CCCN(CCCS(C)(=O)=O)C1CCc2c(O)cccc2C1 (stereo not drawn) | 1 | 5.7 | 531
910 | 140 |  |  |  | CCCN(CCCC(=O)OC)C1CCc2c(O)cccc2C1 (stereo not drawn) |  |  | <150

SMILES | IC50 [1] [nM] | IC50 [2] [nM] | Total turnings [3] | Duration [4] [h] | Max intensity [5] [turns min-1] | Duration (Rattus norvegicus) [h] | Max intensity (Rattus norvegicus) [turns min-1] | Total turnings (Rattus norvegicus)
C=CCCCN(CCC)C1CCc2c(O)cccc2C1 (stereo not drawn) | 400 | 48 | 1740 | 7 | 7.7 |  |  | 
CN1C[C@@H](CC#N)C[C@@H]2c3cccc4[nH]cc(c34)C[C@H]21 [DELERGOTRILE] | 520 | 265 | 2610 | > 7 | 14.4 |  |  | 
CCN(CC)S(=O)(=O)N[C@H]1C[C@@H]2c3cccc4[nH]cc(c34)C[C@H]2N(C)C1 [ETISULERGINE] | 25 | 120 |  |  |  | >7 | 11.8 | 3688
CCCN(CCC)C1CCc2c(O)cccc2C1 (stereo not drawn) [5-OH-DPAT] | 1350 | 49 | 2540 | 6 | 22.7 |  |  | 

Source: ChEMBL document CHEMBL1123289, “Structure-activity relationships of dopaminergic 5-hydroxy-2-aminotetralin derivatives with functionalized N-alkyl substituents” (J Med Chem, 1986)
